Assay results from ChEMBL document CHEMBL4334473, “Structure-Based Molecular Networking for the Target Discovery of Oxahomoaporphine and 8-Oxohomoaporphine Alkaloids from Duguetia surinamensis” (J Nat Prod, 2019).

Columns and labels:
MCF7 = assay: Cytotoxicity against human MCF7 cells assessed as cell growth inhibition after 72 hrs by alamar blue assay; type: functional, cell-based; conditions: MCF7, 72 h
In short: (§1)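 Tumour lines and MRC-5 fibroblasts obtained from ATCC, cultured per ATCC guidelines and confirmed mycoplasma-free by staining. Viability read by Alamar blue after 72 h exposure. IC50 in μM with 95% confidence interval by nonlinear regression, from at least three independent experiments run in duplicate. Doxorubicin served as positive control.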

HCT-116 = assay: Cytotoxicity against human HCT116 cells assessed as cell growth inhibition after 72 hrs by alamar blue assay; type: functional, cell-based; conditions: HCT-116, 72 h; in short: as §1
HepG2 = assay: Cytotoxicity against human HepG2 cells assessed as cell growth inhibition after 72 hrs by alamar blue assay; type: functional, cell-based; conditions: HepG2, 72 h; in short: as §1
HL-60 = assay: Cytotoxicity against human HL60 cells assessed as cell growth inhibition after 72 hrs by alamar blue assay; type: functional, cell-based; conditions: HL-60, 72 h; in short: as §1
MRC5 = assay: Cytotoxicity against human MRC5 cells assessed as cell growth inhibition after 72 hrs by alamar blue assay; type: cell-based; conditions: MRC5, 72 h; in short: as §1
HCT-8 = assay: Cytotoxicity against human HCT8 cells assessed as inhibition of cell viability after 69 hrs by MTT assay; type: functional, cell-based; conditions: HCT-8, 69 h
SF-295 = assay: Cytotoxicity against human SF295 cells assessed as inhibition of cell viability after 69 hrs by MTT assay; type: functional, cell-based; conditions: SF-295, 69 h
MDA-MB-435 = assay: Cytotoxicity against human MDA-MB-435 cells assessed as inhibition of cell viability after 69 hrs by MTT assay; type: functional, cell-based; conditions: MDA-MB-435, 69 h

| SMILES | IC50 (MCF7) [µM] | IC50 (HCT-116) [µM] | IC50 (HepG2) [µM] | IC50 (HL-60) [µM] | IC50 (MRC5) [µM] | IC50 (HCT-8) [µM] | IC50 (SF-295) [µM] | IC50 (MDA-MB-435) [µM] |
| --- | --- | --- | --- | --- | --- | --- | --- | --- |
| COc1ccc2c(c1)c(=O)cc1c3c(cc4c(c32)OCO4)CCN1C | > 10 | > 10 | > 10 | > 10 | > 10 |  |  |  |
| COc1cc2c(=O)cc3c4c(cc5c(c4c2cc1OC)OCO5)CCN3C | > 10 | > 10 | > 10 | > 10 | > 10 |  |  |  |
| COc1cc2c(cc1OC)-c1c3c(cc4c1[C@H](C2)N(C)CC4)OCO3 [DICENTRINE] | > 10 | 8.8 | > 10 | 3.7 | > 10 |  |  |  |
| COc1cccc2c1C(=O)c1c(O)c3c(c(O)c1C2=O)C[C@@](O)(C(=O)CO)C[C@@H]3O[C@H]1C[C@H](N)[C@H](O)[C@H](C)O1 [DOXORUBICIN] |  | 0.3 | 0.04 | 0.04 | 2.4 |  |  |  |
| COc1cc2c(cc1OC)[C@H](O)[C@@H]1c3c(cc4c(c3-2)OCO4)CCN1C | > 10 | > 10 | 5 | 4.8 | > 10 | 1.4 | 1.4 | 12.4 |
| COc1cc2c(cc1OC)[C@H](O)[C@@H]1c3c(cc4c(c3-2)OCO4)CC[N+]1(C)[O-] (stereo not given in full) | > 10 | 9.2 | > 10 | 9.6 | > 10 | 1.9 | 1.6 | 7.3 |
| COC1=C[C@@]23CCN(C)[C@@H](Cc4cc(O)c(OC)cc42)C3=CC1=O | > 10 | > 10 | > 10 | > 10 | > 10 |  |  |  |
| COc1ccc(OC)c(OC)c1 [1,2,4-TRIMETHOXYBENZENE] | > 10 | > 10 | > 10 | > 10 | > 10 |  |  |  |
| COc1cc2c(cc1OC)-c1c3c(cc4ccnc(c14)C2=O)OCO3 [DICENTRINONE] | > 10 | > 10 | > 10 | > 10 | > 10 |  |  |  |
| COc1cc2c(cc1OC)[C@@H](O)[C@@H]1NCCc3cc4c(c-2c31)OCO4 | 10 | 4 | 9.1 | 2 | > 10 |  |  |  |
